High-throughput results (PubChem)
A selection: hits, their analogues and other compounds. The true share with any hit is near 4.8%.
pPAFAH inh – pPAFAH enzyme inhibitors, primary screen, biochemical, fluorescence polarization, human | inhibition, % at 3.39 µM | 1.5% of 330,000 active | recombinant pPAFAH, FP-rhodamine probe fluorescence polarization | AID 463082, 2010 | Platelet-activating factor acetylhydrolase (Homo sapiens), Q13093;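 active = inhibition above the mean inhibition across the screen plus 3 SD, cut at about 25% in these data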;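 also: inhibitors block binding of the rhodamine activity-based probe so polarization drops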
GRIN3A LBD mod – binders of NR3A ligand-binding domain, primary screen, biophysical, differential scanning fluorimetry, uHTS. Glutamate receptor ionotropic, NMDA 3A (GRIN3A) ligand-binding domain. NR3A LBD differential scanning fluorimetry, Tm shift; 0% = protein alone, 100% = glycine-bound protein. Tm shift relative to glycine control, % at 25 µM. 2.5% of 340,000 active;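 active = melting temperature shift of at least 10% of the positive control shift, at one fixed dose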
PAFAH2 inh – PAFAH2 enzyme inhibitors, primary screen, biochemical, fluorescence polarization, human; recombinant PAFAH2, FP-rhodamine activity probe; 0.99% of 340,000 active; Platelet-activating factor acetylhydrolase 2, cytoplasmic (Homo sapiens), Q99487; inhibition, % at 3.39 µM; AID 492956, 2010;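 active = inhibition above the mean over all tested compounds plus 3 SD, cut at about 30% in these data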;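 also: inhibitors block probe labeling of enzyme so polarization drops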
PAFAH1B2 inh – PAFAH1B2 enzyme inhibitors, primary screen, biochemical, fluorescence polarization, human; recombinant PAFAH1B2, FP-rhodamine activity probe; inhibition, % at 3.39 µM; 1.2% of 340,000 active;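 active = inhibition above the mean of all tested compounds plus 3 SD, cut at about 24% in these data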
UCH37 DUB inh – inhibitors of human UCH37 deubiquitinase, primary screen, biochemical, Ub-AMC cleavage, fluorescence; inhibition, % (concentration not given with the values); 0.33% of 330,000 active; AID 588478, 2011; Ubiquitin carboxyl-terminal hydrolase isozyme L5 (Homo sapiens), Q9Y5K5; purified proteasome/UCH37;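 active = mean inhibition over replicate wells above about 20%, limit read from the data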
Target sequence (Q9Y5K5 whole entry, looked up): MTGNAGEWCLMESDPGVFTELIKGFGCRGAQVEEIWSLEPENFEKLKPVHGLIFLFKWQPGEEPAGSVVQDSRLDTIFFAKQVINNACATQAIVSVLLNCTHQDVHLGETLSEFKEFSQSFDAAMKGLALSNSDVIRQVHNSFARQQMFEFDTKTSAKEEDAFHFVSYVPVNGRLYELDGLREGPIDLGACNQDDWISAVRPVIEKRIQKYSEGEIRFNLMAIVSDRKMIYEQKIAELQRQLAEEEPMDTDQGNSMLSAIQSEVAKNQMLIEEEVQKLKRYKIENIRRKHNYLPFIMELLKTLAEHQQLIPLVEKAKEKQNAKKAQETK
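assay system = human UCH37 enzyme supplied as purified proteasome complex | amount = proteasome at 0.15 nM in the dispensed enzyme solution | schedule = 30 min compound-proteasome preincubation then 25 min substrate reaction, room temperature | measured by = fluorescence, ex 355 nm, em 460 nm | benchmarks = no-proteasome wells (full inhibition) and compound-free wells (no inhibition)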
PAFAH1B3 FP inh – PAFAH1B3 enzyme inhibitors, primary screen, biochemical, fluorescence polarization, human; Platelet-activating factor acetylhydrolase IB subunit alpha1 (Homo sapiens), Q15102; recombinant PAFAH1B3, FP-rhodamine probe; inhibition, % at 3.39 µM; 0.28% of 340,000 active; AID 492972, 2010;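 active = inhibition above the screen-wide average of all tested compounds plus 3 SD, cut at about 25% in these data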
Target sequence (Q15102 whole entry, looked up): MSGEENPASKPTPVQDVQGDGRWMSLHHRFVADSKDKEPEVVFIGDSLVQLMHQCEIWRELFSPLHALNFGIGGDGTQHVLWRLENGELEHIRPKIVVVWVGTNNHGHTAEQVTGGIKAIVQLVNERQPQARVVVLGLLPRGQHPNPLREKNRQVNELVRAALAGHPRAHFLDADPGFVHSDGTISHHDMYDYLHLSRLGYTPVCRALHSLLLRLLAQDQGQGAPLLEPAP
pPAFAH FP conf – pPAFAH (PLA2G7) enzyme inhibitors, confirmation, biochemical, fluorescence polarization, human | recombinant pPAFAH, FP-Rh probe fluorescence polarization | inhibition, % at 3.39 µM | shares compounds with pPAFAH inh | 72% of 2,300 active;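 active = mean inhibition of the triplicate above the hit cutoff set for the earlier primary screen, cut at about 25% in these data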
Large screens that a line does not name were inactive (follow-up assays come after a bar, where shown).

COC(=O)c1ccccc1-c1ccc(C(c2c(C)[nH][nH]c2=O)c2c(C)[nH][nH]c2=O)o1	none
Cc1cc(C)c(C(=O)COC(=O)c2ccc(NC(=O)CC#N)cc2)cc1C	pPAFAH inh 25
CCCOC(=O)c1cc(-c2ccc(/C=C3/C(=O)N(C)C(=O)C(C#N)=C3C)o2)ccc1Cl	pPAFAH inh 58 | pPAFAH FP conf 26
O=C(Nc1ccc(NC(=O)c2ccco2)cc1)c1ccco1	none
CC(=O)Nc1nc(C)c(-c2csc(Nc3cccc(C(C)=O)c3)n2)s1	pPAFAH inh 38 | pPAFAH FP conf 37
C(=Nn1cnnc1)c1cccs1	none (no result: pPAFAH inh, GRIN3A LBD mod, PAFAH2 inh, PAFAH1B2 inh, PAFAH1B3 FP inh)
Nc1c(/C=C2/C=CC(=O)C(O)=C2)c(=O)nc2sc(CC(=O)N3CCCC3)nn12	none
N#Cc1c(NCCCO)nc(-c2ccccc2)c2c1CCCC2	pPAFAH inh 36 | pPAFAH FP conf inactive
O=c1[nH]c(C2CCN(S(=O)(=O)c3ccc(S(=O)(=O)NC4CC4)cc3)CC2)nc2c1nnn2Cc1ccccc1	none
Cc1ccc(C)n1Cc1ccc(C(=O)O)cc1	pPAFAH inh 47.2, UCH37 DUB inh 29.9 | pPAFAH FP conf 62.2
CC(=NNC(=O)c1nnn(-c2nonc2N)c1C)c1ccc(-c2ccccc2)cc1	none (no result: pPAFAH inh, GRIN3A LBD mod, PAFAH2 inh, PAFAH1B2 inh, PAFAH1B3 FP inh)
Cc1ccc(C2C(C#N)=C(N)Oc3cc4c(cc32)OCO4)cc1 (centres undefined)	none
CCOc1cc(/C=C(/C#N)c2nc3ccccc3[nH]2)ccc1OCc1ccc(C(=O)O)o1	none (no result: UCH37 DUB inh)
Fc1cccc(F)c1/C=C/c1ccc2ccccc2n1	none
OCCN1CCN(CCCN2c3ccccc3Sc3ccc(Cl)cc32)CC1	pPAFAH inh 39 | pPAFAH FP conf 33
Cc1ccc(NC(=S)NNc2ccc(C(=O)O)cc2[N+](=O)[O-])cc1C	pPAFAH inh 35 | pPAFAH FP conf 39
O=C(O)c1ccc(NN=C2CCSc3ccc(F)cc32)cc1	none (no result: pPAFAH inh, GRIN3A LBD mod, PAFAH2 inh, PAFAH1B2 inh, PAFAH1B3 FP inh)
CCC(C)NS(=O)(=O)c1ccc(OCC(=O)N2CCCC2)cc1 (centres undefined)	pPAFAH inh 27
COc1cc(C(=O)OCC2CC(c3ccccc3)=NO2)cc(OC)c1OC (centres undefined)	none
N#CC(=NNc1ccc(F)cc1)C(=N)N1CCCCC1	none (no result: pPAFAH inh, GRIN3A LBD mod, PAFAH2 inh, PAFAH1B2 inh, PAFAH1B3 FP inh)
COc1cc(C=NNC(=O)CCN2CCN(c3ccccc3)CC2)cc(OC)c1OC	none (no result: pPAFAH inh, GRIN3A LBD mod, PAFAH2 inh, PAFAH1B2 inh, PAFAH1B3 FP inh)
N#Cc1c(NC(=O)Cn2cnc3ccccc3c2=O)oc(-c2ccccc2)c1-c1ccccc1	PAFAH1B2 inh 29
COc1ccccc1CC(=O)NC12CC3CC(CC(C3)C1)C2	none
O=C(NN1C(=O)/C(=C/C=C/c2ccco2)SC1=S)c1ccccc1O	pPAFAH inh 77.8, PAFAH2 inh 59.2, PAFAH1B3 FP inh 26.2 | pPAFAH FP conf 67.3
Cc1ccc(-c2csc(NS(=O)(=O)c3cccc(F)c3)n2)o1	pPAFAH inh 47, PAFAH2 inh 37 | pPAFAH FP conf 72
CC1=NN(c2ccccc2)C(=O)/C1=C/c1c(O)n(-c2ccc(F)cc2)[nH]c1=O	pPAFAH inh 54, GRIN3A LBD mod 11, PAFAH2 inh 48, PAFAH1B2 inh 47, PAFAH1B3 FP inh 44 | pPAFAH FP conf 53
O=C1S/C(=C\C=C\c2ccco2)C(=O)N1c1ccc(O)cc1	pPAFAH inh 36.6 | pPAFAH FP conf inactive
Cn1c(C=NNC(=O)c2ccccc2Br)nc2ccccc21	none (no result: pPAFAH inh, GRIN3A LBD mod, PAFAH2 inh, PAFAH1B2 inh, PAFAH1B3 FP inh)
C=CCOc1ccc(C=Nn2nnnc2N)cc1OC	none (no result: pPAFAH inh, GRIN3A LBD mod, PAFAH2 inh, PAFAH1B2 inh, PAFAH1B3 FP inh)
O=C(NN=Cc1cccc(O)c1)NN=Cc1cccc(O)c1	none (no result: pPAFAH inh, GRIN3A LBD mod, PAFAH2 inh, PAFAH1B2 inh, PAFAH1B3 FP inh)
CC(=O)c1ccc(NC(=O)CSc2nnc(-c3ccco3)c(-c3ccco3)n2)cc1	pPAFAH inh 46 | pPAFAH FP conf inactive
COc1ccc(C=NNC(=O)c2cc(-c3ccc4c(c3)OCO4)n[nH]2)cc1OC	none (no result: pPAFAH inh, GRIN3A LBD mod, PAFAH2 inh, PAFAH1B2 inh, PAFAH1B3 FP inh)
O=C(NC(=S)NNC(=O)c1cc2ccccc2cc1O)c1ccco1	pPAFAH inh 39, GRIN3A LBD mod 11 (no result: UCH37 DUB inh) | pPAFAH FP conf 37
O=[N+]([O-])C1=C(Nc2cccc3ccccc23)CS(=O)(=O)C1	pPAFAH inh 39 | pPAFAH FP conf inactive
COC(=O)CNC(c1ccccc1)c1cc(Br)ccc1NC(=O)OCc1ccccc1 (centres undefined)	none
c1cc2c(cc1C1CCCCC1)c1c3n2CCCNC3CCC1 (centres undefined)	pPAFAH inh 45 | pPAFAH FP conf inactive
CC(=NOCC(=O)NC(C)C)c1cccs1	none (no result: pPAFAH inh, GRIN3A LBD mod, PAFAH2 inh, PAFAH1B2 inh, PAFAH1B3 FP inh)
CCCOc1ccc(CNC(=S)Nc2ccccc2)cc1Cl	GRIN3A LBD mod 18
O=C(O)CCc1ccc(-c2ccc(Br)cc2)n1Cc1ccco1	pPAFAH inh 45.5 | pPAFAH FP conf 33.0
O=c1nc(/C=C/c2cccn2-c2ccc([N+](=O)[O-])cc2)cc(C(F)(F)F)[nH]1	pPAFAH inh 36 | pPAFAH FP conf inactive
Cc1ccccc1C(=O)NN=Cc1ccsc1C	none (no result: pPAFAH inh, GRIN3A LBD mod, PAFAH2 inh, PAFAH1B2 inh, PAFAH1B3 FP inh)
O=C1NC(=Nc2ccccc2)/C(=C/c2ccco2)S1	pPAFAH inh 34
COc1cc(C2C(C(=O)c3ccc(C)o3)=C(O)C(=O)N2c2cc(C)on2)cc(OC)c1OC (centres undefined)	none
N#C/C(=C\c1ccc(O)c(O)c1)C(=O)Nc1cccc2ncccc12	pPAFAH inh 52, PAFAH2 inh 49 (no result: UCH37 DUB inh) | pPAFAH FP conf 70
O=C(COc1ccc([N+](=O)[O-])cc1)NCc1ccncc1	none (no result: PAFAH2 inh, PAFAH1B2 inh, PAFAH1B3 FP inh)
CCNc1nc(N)nc(-c2cc(Cl)ccc2O)n1	none
